Screens deposited in PubChem by Sanford-Burnham Center for Chemical Genomics.
SENP1 FRET inh: blocks the human SENP1 SUMO protease catalytic domain; hit rate 0.21% among 360,000; inhibition, % at 10 µM; Q9P0U3; recombinant SENP1 catalytic domain, CyPet-SUMO1-YPet FRET cleavage; AID 624204;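 active = inhibition at least 30% at 10 µM, raw YFP signal under a set limit, fluorescence ratio 0.5 to 1.5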;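 also: 0% = enzyme with DMSO and 100% = no enzyme wells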
Target sequence (Q9P0U3 419-644 limits assumed): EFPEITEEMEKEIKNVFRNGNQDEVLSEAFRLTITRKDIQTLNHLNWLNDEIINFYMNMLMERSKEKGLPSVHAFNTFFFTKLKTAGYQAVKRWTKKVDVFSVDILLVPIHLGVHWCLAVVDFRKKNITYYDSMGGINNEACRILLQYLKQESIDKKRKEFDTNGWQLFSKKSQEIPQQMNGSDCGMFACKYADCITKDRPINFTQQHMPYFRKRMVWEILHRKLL
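material = recombinant human SENP1 catalytic domain, His6-tagged | quantity = 20 pM enzyme | reagent = 25 nM SUMO1 FRET substrate | compound dosing = 10 µM single point, 0.5% DMSO | timing = 50 min enzyme reaction, room temperature, light-protected | detection = FRET, CFP and YFP emission | control set = no-enzyme low, enzyme-DMSO high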
MPTP inh: inhibitors of mitochondrial permeability transition pore; AID 602449; inhibition, % at 10 µM; isolated mouse mitochondria, Ca2+ swelling absorbance, 30 min; hit rate 1.4% among 360,000;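 active = inhibition of 50% or more, scaled per plate between neutral and stimulator controls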;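 also: 0% = DMSO wells given calcium and 100% = 1 mM EGTA wells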
NR3A LBD binder: modulates the human NR3A ligand-binding domain; hit rate 2.5% among 340,000; Tm shift relative to glycine control, % at 25 µM; NR3A LBD differential scanning fluorimetry, Tm shift; 0% = protein alone, 100% = glycine-bound protein; AID 1259313;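 active = melting temperature shift of at least 10% of the positive control shift, at one fixed dose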
EBI2 block: blocks human EBI2 receptor beta-arrestin signaling; P32249; EBI2 beta-arrestin recruitment, luminescence, 7a,25-OHC stimulated; inhibition, % at 5 µM; hit rate 0.81% among 360,000; AID 651636; in the data active = inhibition above about 38%;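 also: enzyme fragment complementation signal reports receptor beta-arrestin coupling in cells; 0% = agonist plus DMSO wells and 100% = wells without agonist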
Target sequence (P32249 whole entry, looked up, the tested form may be a part): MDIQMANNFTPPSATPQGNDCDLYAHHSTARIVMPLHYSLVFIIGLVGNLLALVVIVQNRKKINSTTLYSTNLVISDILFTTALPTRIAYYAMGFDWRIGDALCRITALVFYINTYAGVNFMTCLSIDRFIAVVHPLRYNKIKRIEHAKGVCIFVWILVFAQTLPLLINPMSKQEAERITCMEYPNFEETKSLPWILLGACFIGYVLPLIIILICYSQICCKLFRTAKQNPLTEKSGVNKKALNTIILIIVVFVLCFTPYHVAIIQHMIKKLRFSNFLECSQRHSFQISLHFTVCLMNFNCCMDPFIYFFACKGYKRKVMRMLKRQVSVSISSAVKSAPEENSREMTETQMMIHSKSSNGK
SENP1 inh conf: SENP1 (human) inhibition, single concentration confirmation. shares compounds with SENP1 FRET inh. recombinant SENP1, CyPet-SUMO1-YPet FRET cleavage. inhibition, % at 10 µM. hit rate 34% among 520. AID 651678; in the data active = inhibition mostly above about 35%, no sharp cut-off; inactive = mostly below about 32%;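 also: 0% = enzyme with DMSO and 100% = no enzyme control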
SENP1 kinetic: SENP1 (human) inhibition, kinetic confirmation; shares compounds with SENP1 FRET inh; recombinant SENP1, CyPet-SUMO1-YPet FRET kinetic cleavage; inhibition, % at 10 µM; hit rate 26% among 520; AID 651690; in the data active = inhibition mostly above about 32%, no sharp cut-off; inactive = mostly below about 29%;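 also: 0% = DMSO with enzyme and 100% = no enzyme substrate only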
Starred values were filed as active, the others as inactive. Sampled rows, rich in hits. Any-hit rate of the full collection: about 4.4%.

For COc1ccc2cc(C3=CC(=O)CC(C)(C)C3=O)ccc2c1 the results were SENP1 FRET inh 32*, MPTP inh 0, EBI2 block 12, SENP1 inh conf -1 and SENP1 kinetic 5.
CCCCCCCC(=O)NNC(=O)Cc1ccccc1 was read as SENP1 FRET inh 2, MPTP inh -2, NR3A LBD binder -2 and EBI2 block 2.
O=C1CC(c2cccc(Br)c2)C2=C(COC2=O)N1 (centres undefined) was read as SENP1 FRET inh 0, MPTP inh 1, NR3A LBD binder -2 and EBI2 block 1.
For CSc1nnc2c(n1)OC(C)N(C(=O)c1ccccc1)c1ccccc1-2 (centres undefined) the results were SENP1 FRET inh 30*, MPTP inh 0, NR3A LBD binder 0, EBI2 block 3, SENP1 inh conf 33 and SENP1 kinetic 34*.
COc1ccc(C2=CC(=O)C[C@H](c3ccc(F)cc3)C2)cc1F was read as SENP1 FRET inh 1, MPTP inh 0, NR3A LBD binder -1 and EBI2 block 34.
For O=C1CCCC2=C1Sc1ccc(Cl)cc1N2 the results were SENP1 FRET inh 72*, MPTP inh 10, NR3A LBD binder -1, EBI2 block -10, SENP1 inh conf 93* and SENP1 kinetic 50*.
For Cc1ccc(C)c(NC(=O)COC(=O)c2ccc3ccccc3n2)c1 the results were SENP1 FRET inh 38*, MPTP inh 0, NR3A LBD binder -2, EBI2 block -3, SENP1 inh conf 22 and SENP1 kinetic 18.
`COc1ccccc1/C=C/C=N/NC(=O)c1cccs1` gave SENP1 FRET inh 1, MPTP inh 0, NR3A LBD binder 0 and EBI2 block 22.
Cc1noc(C)c1S(=O)(=O)N(CC(=O)NC1CCC(C)CC1)c1ccc(C(C)C)cc1 (centres undefined) was read as SENP1 FRET inh 1, MPTP inh 1, NR3A LBD binder 0 and EBI2 block 17.
For CCOc1ccc(CCNC(=O)Cn2ccc3ccccc3c2=O)cc1OCC the results were SENP1 FRET inh -1, MPTP inh -3, NR3A LBD binder -1 and EBI2 block -5.
For CCOc1ccc(Cl)cc1-c1cc(C(=O)Nc2ccc(C(C)C)cc2)[nH]n1 the results were SENP1 FRET inh 1, MPTP inh 4 and EBI2 block 30.
Screening CN(C)Cc1c(C(=O)N/N=C/c2ccncc2)nnn1-c1nonc1N returned SENP1 FRET inh 2, MPTP inh 0, NR3A LBD binder 0 and EBI2 block -9.
`O=C(Nc1ccc(Cl)cc1)c1ccc2c(c1)S(=O)(=O)c1ccccc1C2=O` gave SENP1 FRET inh 33*, MPTP inh 2, NR3A LBD binder -12, EBI2 block -7, SENP1 inh conf -22 and SENP1 kinetic -15.
`Cn1c(=O)c2c(-c3ccccc3)n(-c3ccc(N)cc3)cc2n(C)c1=O` gave SENP1 FRET inh 45*, MPTP inh -2, EBI2 block -17, SENP1 inh conf 24 and SENP1 kinetic 9.
Nc1cc2c([N+](=O)[O-])cccc2o1 was read as SENP1 FRET inh 63*, MPTP inh 2, NR3A LBD binder -5, EBI2 block 0, SENP1 inh conf 31 and SENP1 kinetic 17.
COc1cc(S(=O)(=O)N2CCOCC2)cc(C(=O)OCC(=O)NCc2ccco2)c1OC was read as SENP1 FRET inh 4, MPTP inh 0, NR3A LBD binder -1 and EBI2 block 0.
CN(C)S(=O)(=O)c1cccc(C(=O)Nc2ccc3c(c2)CCC3)c1 was read as SENP1 FRET inh -1, MPTP inh -1, NR3A LBD binder 0 and EBI2 block 6.
COc1cc(/C=C/c2onc(C)c2[N+](=O)[O-])cc(OC)c1OC was read as SENP1 FRET inh 49*, MPTP inh 3, NR3A LBD binder 2, EBI2 block 22, SENP1 inh conf 9 and SENP1 kinetic 10.
`N#C/C(=C\C=C\c1ccccc1[N+](=O)[O-])c1nc(-c2ccc3c(c2)OCO3)cs1` gave SENP1 FRET inh 54*, MPTP inh 2, NR3A LBD binder 0, EBI2 block 7, SENP1 inh conf 4 and SENP1 kinetic 13.
Screening COC(=O)c1cc(NS(=O)(=O)c2ccc(N3CCCCCC3)c([N+](=O)[O-])c2)cc(C(=O)OC)c1 returned SENP1 FRET inh 0, MPTP inh 1, NR3A LBD binder 9 and EBI2 block 0.
For O=C(N/N=C/c1cccnc1)c1cccc(Br)c1 the results were SENP1 FRET inh 31*, MPTP inh 1, NR3A LBD binder -7, EBI2 block -1, SENP1 inh conf -11 and SENP1 kinetic -8.
`O=C(C[n+]1cccc2ccccc21)c1ccc(Cl)cc1` gave SENP1 FRET inh 43*, MPTP inh 1, NR3A LBD binder 6, EBI2 block -1, SENP1 inh conf 4 and SENP1 kinetic 6.
Screening C=CCN1C(c2cccc(C(F)(F)F)c2)=CS/C1=C(\C#N)c1nnc(N2CCOCC2)n1-c1ccccc1 returned SENP1 FRET inh 2, MPTP inh 4 and EBI2 block 10.
O=C(COc1ccc(Cl)cc1)Nc1nc(-c2cccs2)cs1 was read as SENP1 FRET inh -1, MPTP inh -3, NR3A LBD binder 3 and EBI2 block 9.
Screening O=C1c2cccc3cc([N+](=O)[O-])cc(c23)C(=O)N1c1ccccc1O returned SENP1 FRET inh 40*, MPTP inh -2, NR3A LBD binder -3, EBI2 block -7, SENP1 inh conf 18 and SENP1 kinetic 10.
Screening O=C1NC(=S)SC1=Cc1cc(Br)ccc1O returned SENP1 FRET inh 32*, MPTP inh 3, NR3A LBD binder 31*, EBI2 block -6, SENP1 inh conf 96* and SENP1 kinetic 52*.
Screening N#C/C(=C\c1ccc(/C=C(/C#N)c2nn(CCO)c(N)c2C#N)cc1)c1nn(CCO)c(N)c1C#N returned SENP1 FRET inh 38*, MPTP inh 1, NR3A LBD binder -3, EBI2 block -2, SENP1 inh conf 33 and SENP1 kinetic 27.
For CCN(CC)CCNc1ccc(CO)c2oc3cc(Cl)ccc3c(=O)c12 the results were SENP1 FRET inh 48*, MPTP inh -1, EBI2 block -2, SENP1 inh conf 55* and SENP1 kinetic 35*.
For CCOc1ccc(/C=C/C(=O)Nc2ccc(OC)cc2[N+](=O)[O-])cc1 the results were SENP1 FRET inh 70*, MPTP inh 4, NR3A LBD binder 28*, EBI2 block 6, SENP1 inh conf 52* and SENP1 kinetic 34*.
CCN(CC)S(=O)(=O)c1ccc(N2CCOCC2)c(NC(=O)c2ccc(C#N)cc2)c1 was read as SENP1 FRET inh 36*, MPTP inh 0, NR3A LBD binder -1, EBI2 block 1, SENP1 inh conf 0 and SENP1 kinetic 9.
